Tests used:
Glucocorticoid receptor = biological target: T1, Glucocorticoid receptor (Homo sapiens, UniProt P04150); test: Inhibitory activity (IC50) against human glucocorticoid receptor expressed in CV-1 cells; type: cell-based
T1 sequence (P04150 whole entry): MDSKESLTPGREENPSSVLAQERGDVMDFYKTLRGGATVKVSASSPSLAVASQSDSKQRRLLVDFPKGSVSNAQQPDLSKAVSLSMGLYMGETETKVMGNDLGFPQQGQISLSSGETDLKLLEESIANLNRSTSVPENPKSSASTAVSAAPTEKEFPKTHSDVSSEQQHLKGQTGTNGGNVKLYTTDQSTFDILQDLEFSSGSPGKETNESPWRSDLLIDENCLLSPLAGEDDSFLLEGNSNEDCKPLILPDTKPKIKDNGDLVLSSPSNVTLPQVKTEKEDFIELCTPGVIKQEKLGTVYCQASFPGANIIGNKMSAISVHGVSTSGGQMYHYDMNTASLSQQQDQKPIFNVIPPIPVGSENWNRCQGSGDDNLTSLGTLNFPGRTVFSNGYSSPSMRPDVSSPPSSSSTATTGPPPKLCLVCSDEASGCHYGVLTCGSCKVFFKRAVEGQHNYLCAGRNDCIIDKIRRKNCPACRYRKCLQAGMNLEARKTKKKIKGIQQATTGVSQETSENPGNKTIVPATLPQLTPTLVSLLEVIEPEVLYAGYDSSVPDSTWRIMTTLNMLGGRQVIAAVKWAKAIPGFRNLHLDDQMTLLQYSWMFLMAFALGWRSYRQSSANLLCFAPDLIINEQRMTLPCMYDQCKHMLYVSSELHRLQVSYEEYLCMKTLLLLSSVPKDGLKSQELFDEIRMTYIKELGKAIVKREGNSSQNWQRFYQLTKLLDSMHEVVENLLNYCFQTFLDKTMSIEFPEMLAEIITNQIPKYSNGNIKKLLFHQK
How it was run: (§1)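 Cotransfection assays in CV-1 cells with a luciferase reporter, read as normalized LUC expression. In antagonist mode, the reference agonists were DHT for hAR, dexamethasone for hGR and aldosterone for hMR. Antagonist efficacy was expressed as the percent of maximal inhibition of the agonist. Values are means of at least three separate experiments in triplicate, or of two experiments.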

[1] = biological target: T2, Mineralocorticoid receptor (Homo sapiens, UniProt P08235); test: Inhibitory activity (IC50) against human mineralocorticoid receptor expressed in CV-1 cells; type: cell-based; how it was run: as §1
T2 sequence (P08235 whole entry): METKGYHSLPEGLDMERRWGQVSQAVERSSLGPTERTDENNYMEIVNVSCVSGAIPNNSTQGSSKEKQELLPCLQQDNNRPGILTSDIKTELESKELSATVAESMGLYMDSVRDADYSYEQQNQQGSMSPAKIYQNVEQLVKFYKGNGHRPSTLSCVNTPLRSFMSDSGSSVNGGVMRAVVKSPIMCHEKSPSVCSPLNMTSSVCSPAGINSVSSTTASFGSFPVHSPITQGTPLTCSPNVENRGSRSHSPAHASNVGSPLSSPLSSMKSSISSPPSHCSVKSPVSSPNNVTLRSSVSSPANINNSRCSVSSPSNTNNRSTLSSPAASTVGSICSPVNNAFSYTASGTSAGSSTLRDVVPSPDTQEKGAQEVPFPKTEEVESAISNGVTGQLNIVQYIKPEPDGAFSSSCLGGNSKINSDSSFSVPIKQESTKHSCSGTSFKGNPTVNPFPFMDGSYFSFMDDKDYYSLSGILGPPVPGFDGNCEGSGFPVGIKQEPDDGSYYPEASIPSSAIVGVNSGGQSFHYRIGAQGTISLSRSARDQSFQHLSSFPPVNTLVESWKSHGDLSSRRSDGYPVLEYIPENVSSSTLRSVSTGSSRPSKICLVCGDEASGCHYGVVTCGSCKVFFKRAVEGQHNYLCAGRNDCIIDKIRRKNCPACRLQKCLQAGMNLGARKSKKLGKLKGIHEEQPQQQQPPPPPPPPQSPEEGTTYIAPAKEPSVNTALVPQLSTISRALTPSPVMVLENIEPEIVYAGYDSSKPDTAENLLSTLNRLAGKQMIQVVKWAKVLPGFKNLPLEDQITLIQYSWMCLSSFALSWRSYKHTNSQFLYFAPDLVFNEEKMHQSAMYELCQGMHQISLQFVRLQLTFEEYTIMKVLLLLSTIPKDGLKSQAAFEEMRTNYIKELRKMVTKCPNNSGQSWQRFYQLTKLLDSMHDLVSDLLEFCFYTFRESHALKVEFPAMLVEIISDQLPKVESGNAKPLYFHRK

Androgen receptor [2] = biological target: T3, Androgen receptor (Homo sapiens, UniProt P10275); test: Inhibitory activity (IC50) against human androgen receptor expressed in CV-1 cells; type: cell-based; how it was run: as §1
T3 sequence (P10275 whole entry): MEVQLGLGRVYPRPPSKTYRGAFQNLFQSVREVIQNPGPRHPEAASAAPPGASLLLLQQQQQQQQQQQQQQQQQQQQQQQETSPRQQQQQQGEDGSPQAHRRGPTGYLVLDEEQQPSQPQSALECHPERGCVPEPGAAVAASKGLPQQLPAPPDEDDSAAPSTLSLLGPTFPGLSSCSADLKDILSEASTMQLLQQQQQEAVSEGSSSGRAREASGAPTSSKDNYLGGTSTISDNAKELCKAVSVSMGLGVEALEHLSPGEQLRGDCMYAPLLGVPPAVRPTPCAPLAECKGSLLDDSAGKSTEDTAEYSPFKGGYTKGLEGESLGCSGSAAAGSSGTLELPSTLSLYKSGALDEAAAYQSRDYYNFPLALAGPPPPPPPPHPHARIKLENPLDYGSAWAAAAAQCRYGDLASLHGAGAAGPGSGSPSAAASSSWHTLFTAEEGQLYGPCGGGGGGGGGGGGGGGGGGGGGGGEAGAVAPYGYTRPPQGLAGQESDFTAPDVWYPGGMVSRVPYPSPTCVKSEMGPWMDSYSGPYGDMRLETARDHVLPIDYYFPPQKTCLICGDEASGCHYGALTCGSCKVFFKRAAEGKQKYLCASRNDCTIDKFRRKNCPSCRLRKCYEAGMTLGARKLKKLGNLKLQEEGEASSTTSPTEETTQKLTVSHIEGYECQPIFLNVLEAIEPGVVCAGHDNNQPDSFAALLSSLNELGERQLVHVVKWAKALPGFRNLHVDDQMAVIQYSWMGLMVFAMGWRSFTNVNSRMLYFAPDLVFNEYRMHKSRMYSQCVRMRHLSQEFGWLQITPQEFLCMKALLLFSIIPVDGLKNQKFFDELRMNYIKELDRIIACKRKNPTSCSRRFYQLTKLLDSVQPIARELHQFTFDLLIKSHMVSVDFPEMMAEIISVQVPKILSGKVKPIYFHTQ

Androgen receptor [3] = biological target: T3, Androgen receptor

| SMILES | IC50 (Glucocorticoid receptor) [µM] | IC50 [1] [µM] | IC50 (Androgen receptor [2]) [µM] | IC50 (Androgen receptor [3]) [µM] |
| --- | --- | --- | --- | --- |
| CC1=CC(C)(C)Nc2ccc3c(c21)/C(=C/c1ccc(F)c(F)c1)Oc1ccccc1-3 | 1.65 | > 10 | 0.916 |  |
| CC1=CC(C)(C)Nc2ccc3c(c21)/C(=C/c1ccccc1C)Oc1ccccc1-3 | 1.05 | > 10 |  | 1.06 |
| CC1=CC(C)(C)Nc2ccc3c(c21)/C(=C/c1cc(F)ccc1F)Oc1ccccc1-3 | 0.371 | > 10 | 1.6 |  |
